Laboratory results from ChEMBL document CHEMBL1138512, “A class of 2,4-bisanilinopyrimidine Aurora A inhibitors with unusually high selectivity against Aurora B” (J Med Chem, 2009).
pIC50: −log10 of the molar value.

How the values were obtained:
Aurora kinase B [1] = target: T1, Aurora kinase B (Homo sapiens, UniProt Q96GD4); assay: Inhibition of N-terminal flag-tagged Aurora B expressed in Escherichia coli BL21-DE3 by ELISA
[2] = target: T2, Cyclin-dependent kinase 2 (Homo sapiens, UniProt P24941); assay: Inhibition of CDK2/cyclin A
HCT-116 = assay: Antiproliferative activity against human HCT116 cells after 4 days by celltiter assay; assay type: functional, cell-based; settings: HCT-116, 96 h
HT-29 = assay: Antiproliferative activity against human HT-29 cells after 4 days by celltiter assay; assay type: functional, cell-based; settings: HT-29, 96 h
[3] = target: Tyrosine-protein kinase ABL1 (Homo sapiens) (UniProt P00519); assay: Inhibition of ABL1 at 1 uM
[4] = target: Activin receptor type-1B (Homo sapiens) (UniProt P36896); assay: Inhibition of ALK4 at 1 uM
[5] = target: Beta-adrenergic receptor kinase 1 (Homo sapiens) (UniProt P25098); assay: Inhibition of GRK2 at 1 uM
[6] = target: RAC-alpha serine/threonine-protein kinase (Homo sapiens) (UniProt P31749); assay: Inhibition of PKBalpha at 1 uM
[7] = target: ALK tyrosine kinase receptor (Homo sapiens) (UniProt Q9UM73); assay: Inhibition of ALK at 1 uM
Aurora kinase B [8] = target: T1, Aurora kinase B; assay: Inhibition of Aurora B at 1 uM
[9] = target: Aurora kinase C (Homo sapiens) (UniProt Q9UQB9); assay: Inhibition of Aurora C at 1 uM
[10] = target: Tyrosine-protein kinase receptor UFO (Homo sapiens) (UniProt P30530); assay: Inhibition of Axl at 1 uM
[11] = target: Tyrosine-protein kinase BTK (Homo sapiens) (UniProt Q06187); assay: Inhibition of BTK at 1 uM
[12] = target: Calcium/calmodulin-dependent protein kinase type II subunit alpha (Homo sapiens) (UniProt Q9UQM7); assay: Inhibition of CaMK2alpha at 1 uM
[13] = target: T2, Cyclin-dependent kinase 2; assay: Inhibition of CDK2/cyclin A at 1 uM
[14] = target: Casein kinase I isoform alpha (Homo sapiens) (UniProt P48729); assay: Inhibition of CK1alpha1 at 1 uM
[15] = target: Casein kinase I isoform gamma-2 (Homo sapiens) (UniProt P78368); assay: Inhibition of CK1gamma2 at 1 uM
Chain of Casein kinase I isoform gamma-2 (Homo sapiens) (P78368 whole entry, looked up, canonical isoform): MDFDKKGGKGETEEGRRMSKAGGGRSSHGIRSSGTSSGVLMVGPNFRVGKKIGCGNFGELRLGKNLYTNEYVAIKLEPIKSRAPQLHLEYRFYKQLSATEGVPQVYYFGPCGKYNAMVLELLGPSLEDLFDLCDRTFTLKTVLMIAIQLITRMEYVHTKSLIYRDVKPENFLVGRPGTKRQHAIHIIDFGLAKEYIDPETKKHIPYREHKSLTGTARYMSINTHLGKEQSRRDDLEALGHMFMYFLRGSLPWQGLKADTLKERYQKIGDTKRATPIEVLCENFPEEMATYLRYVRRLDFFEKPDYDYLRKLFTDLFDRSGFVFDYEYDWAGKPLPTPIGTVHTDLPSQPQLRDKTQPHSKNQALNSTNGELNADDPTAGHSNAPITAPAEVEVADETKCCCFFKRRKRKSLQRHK

[16] = target: Casein kinase II subunit alpha (Homo sapiens) (UniProt P68400); assay: Inhibition of CK2alpha1 at 1 uM
[17] = target: Dual specificity tyrosine-phosphorylation-regulated kinase 3 (Homo sapiens) (UniProt O43781); assay: Inhibition of DYRK3 at 1 uM
[18] = target: Ephrin type-A receptor 1 (Homo sapiens) (UniProt P21709); assay: Inhibition of EPHA1 at 1 uM
Chain of Ephrin type-A receptor 1 (Homo sapiens) (P21709 whole entry): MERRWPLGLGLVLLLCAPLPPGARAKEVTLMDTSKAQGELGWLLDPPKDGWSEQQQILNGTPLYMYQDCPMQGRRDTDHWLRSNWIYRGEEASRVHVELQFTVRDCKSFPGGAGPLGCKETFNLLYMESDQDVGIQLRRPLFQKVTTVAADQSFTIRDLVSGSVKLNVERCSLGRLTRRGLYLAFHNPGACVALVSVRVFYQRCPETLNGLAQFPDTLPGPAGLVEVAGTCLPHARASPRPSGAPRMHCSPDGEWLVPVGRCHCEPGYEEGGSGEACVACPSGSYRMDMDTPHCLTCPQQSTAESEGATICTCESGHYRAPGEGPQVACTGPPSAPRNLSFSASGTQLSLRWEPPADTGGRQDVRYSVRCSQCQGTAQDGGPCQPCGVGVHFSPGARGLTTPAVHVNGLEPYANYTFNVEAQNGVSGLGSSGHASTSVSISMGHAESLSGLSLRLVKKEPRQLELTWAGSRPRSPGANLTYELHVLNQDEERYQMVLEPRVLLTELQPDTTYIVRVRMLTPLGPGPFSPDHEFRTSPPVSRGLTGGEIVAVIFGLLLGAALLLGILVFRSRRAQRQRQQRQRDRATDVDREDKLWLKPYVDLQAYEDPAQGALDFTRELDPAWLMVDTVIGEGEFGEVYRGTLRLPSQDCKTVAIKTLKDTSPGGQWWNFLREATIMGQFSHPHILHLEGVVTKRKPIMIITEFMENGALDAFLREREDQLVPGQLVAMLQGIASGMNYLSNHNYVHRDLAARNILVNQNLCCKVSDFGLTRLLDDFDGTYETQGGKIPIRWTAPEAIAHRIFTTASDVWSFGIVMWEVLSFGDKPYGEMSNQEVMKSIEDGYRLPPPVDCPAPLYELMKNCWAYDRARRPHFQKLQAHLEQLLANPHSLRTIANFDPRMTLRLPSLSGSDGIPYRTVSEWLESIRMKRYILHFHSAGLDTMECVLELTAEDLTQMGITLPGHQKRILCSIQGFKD

[19] = target: Ephrin type-B receptor 1 (Homo sapiens) (UniProt P54762); assay: Inhibition of EPHB1 at 1 uM
[20] = target: Fibroblast growth factor receptor 1 (Homo sapiens) (UniProt P11362); assay: Inhibition of FGFR1 at 1 uM
[21] = target: Serine/threonine-protein kinase mTOR (Homo sapiens) (UniProt P42345); assay: Inhibition of mTOR at 1 uM
[22] = target: G protein-coupled receptor kinase 4 (Homo sapiens) (UniProt P32298); assay: Inhibition of GRK4 at 1 uM
[23] = target: Glycogen synthase kinase-3 beta (Homo sapiens) (UniProt P49841); assay: Inhibition of GSK3-beta at 1 uM
[24] = target: Inhibitor of nuclear factor kappa-B kinase subunit beta (Homo sapiens) (UniProt O14920); assay: Inhibition of IKK-beta at 1 uM
Chain of Inhibitor of nuclear factor kappa-B kinase subunit beta (Homo sapiens) (O14920 whole entry): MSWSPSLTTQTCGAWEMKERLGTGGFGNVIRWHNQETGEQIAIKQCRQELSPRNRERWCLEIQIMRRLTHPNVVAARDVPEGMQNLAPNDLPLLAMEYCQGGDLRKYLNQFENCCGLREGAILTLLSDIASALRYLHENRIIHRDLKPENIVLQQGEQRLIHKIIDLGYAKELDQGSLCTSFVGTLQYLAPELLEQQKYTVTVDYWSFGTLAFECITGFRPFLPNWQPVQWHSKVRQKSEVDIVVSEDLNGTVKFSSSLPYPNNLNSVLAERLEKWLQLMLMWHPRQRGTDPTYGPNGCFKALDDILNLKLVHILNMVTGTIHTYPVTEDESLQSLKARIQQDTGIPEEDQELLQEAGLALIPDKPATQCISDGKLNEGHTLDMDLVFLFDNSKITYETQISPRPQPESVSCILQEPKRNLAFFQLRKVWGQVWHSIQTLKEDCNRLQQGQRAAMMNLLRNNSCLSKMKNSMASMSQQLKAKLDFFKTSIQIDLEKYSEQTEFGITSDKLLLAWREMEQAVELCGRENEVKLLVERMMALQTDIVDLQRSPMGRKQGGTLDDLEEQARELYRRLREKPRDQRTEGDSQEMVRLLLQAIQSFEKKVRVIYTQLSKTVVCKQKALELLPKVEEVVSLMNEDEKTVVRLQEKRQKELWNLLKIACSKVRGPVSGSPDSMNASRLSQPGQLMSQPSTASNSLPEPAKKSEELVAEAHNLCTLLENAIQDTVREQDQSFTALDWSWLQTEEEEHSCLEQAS

[25] = target: Insulin receptor (Homo sapiens) (UniProt P06213); assay: Inhibition of INSR at 1 uM
[26] = target: Vascular endothelial growth factor receptor 2 (Homo sapiens) (UniProt P35968); assay: Inhibition of VEGFR2 at 1 uM
[27] = target: Mitogen-activated protein kinase 1 (Homo sapiens) (UniProt P28482); assay: Inhibition of ERK2 at 1 uM
[28] = target: Mitogen-activated protein kinase 8 (Homo sapiens) (UniProt P45983); assay: Inhibition of JNK1 at 1 uM
[29] = target: MAP kinase-activated protein kinase 2 (Homo sapiens) (UniProt P49137); assay: Inhibition of MAPKAPK2 at 1 uM
[30] = target: Hepatocyte growth factor receptor (Homo sapiens) (UniProt P08581); assay: Inhibition of c-Met at 1 uM
[31] = target: Serine/threonine-protein kinase Nek4 (Homo sapiens) (UniProt P51957); assay: Inhibition of NEK4 at 1 uM
[32] = target: Serine/threonine-protein kinase Nek6 (Homo sapiens) (UniProt Q9HC98); assay: Inhibition of NEK6 at 1 uM
Chain of Serine/threonine-protein kinase Nek6 (Homo sapiens) (Q9HC98 whole entry): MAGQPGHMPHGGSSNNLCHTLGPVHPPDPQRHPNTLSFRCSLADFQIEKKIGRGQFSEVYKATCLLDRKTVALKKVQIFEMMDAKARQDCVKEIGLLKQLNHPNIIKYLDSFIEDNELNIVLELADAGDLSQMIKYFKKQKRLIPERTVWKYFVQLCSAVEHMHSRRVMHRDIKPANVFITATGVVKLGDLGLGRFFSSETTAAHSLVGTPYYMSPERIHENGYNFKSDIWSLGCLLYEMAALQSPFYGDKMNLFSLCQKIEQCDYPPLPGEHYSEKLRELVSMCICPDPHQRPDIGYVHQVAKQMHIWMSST

[33] = target: Serine/threonine-protein kinase Nek9 (Homo sapiens) (UniProt Q8TD19); assay: Inhibition of NEK9 at 1 uM
[34] = target: High affinity nerve growth factor receptor (Homo sapiens) (UniProt P04629); assay: Inhibition of TRKA at 1 uM
Chain of High affinity nerve growth factor receptor (Homo sapiens) (P04629 33-796 limits assumed): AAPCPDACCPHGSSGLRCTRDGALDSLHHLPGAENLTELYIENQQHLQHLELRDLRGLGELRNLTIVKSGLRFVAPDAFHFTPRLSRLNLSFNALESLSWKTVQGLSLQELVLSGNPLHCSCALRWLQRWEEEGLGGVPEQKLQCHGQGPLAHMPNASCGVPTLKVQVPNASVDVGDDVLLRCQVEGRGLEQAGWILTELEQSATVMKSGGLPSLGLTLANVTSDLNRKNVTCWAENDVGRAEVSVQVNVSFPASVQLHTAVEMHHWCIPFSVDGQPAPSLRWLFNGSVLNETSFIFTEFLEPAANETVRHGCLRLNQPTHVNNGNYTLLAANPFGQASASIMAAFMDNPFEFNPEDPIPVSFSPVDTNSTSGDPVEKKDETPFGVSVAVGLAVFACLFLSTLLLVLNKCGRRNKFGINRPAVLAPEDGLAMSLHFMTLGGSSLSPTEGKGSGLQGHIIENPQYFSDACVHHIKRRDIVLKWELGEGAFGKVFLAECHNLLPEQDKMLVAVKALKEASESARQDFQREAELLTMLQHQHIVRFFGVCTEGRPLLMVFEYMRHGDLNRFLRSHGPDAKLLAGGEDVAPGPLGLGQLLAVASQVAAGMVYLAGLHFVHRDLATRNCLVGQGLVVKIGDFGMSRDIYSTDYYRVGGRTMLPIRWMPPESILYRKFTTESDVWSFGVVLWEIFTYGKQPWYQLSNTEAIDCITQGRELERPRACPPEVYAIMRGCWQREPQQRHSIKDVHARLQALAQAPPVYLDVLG

[35] = target: Phosphorylase b kinase gamma catalytic chain, skeletal muscle/heart isoform (Homo sapiens) (UniProt Q16816); assay: Inhibition of PHKG1 at 1 uM
[36] = target: Serine/threonine-protein kinase PLK2 (Homo sapiens) (UniProt Q9NYY3); assay: Inhibition of PLK2 at 1 uM
[37] = target: Serine/threonine-protein kinase PLK3 (Homo sapiens) (UniProt Q9H4B4); assay: Inhibition of PLK3 at 1 uM
[38] = target: cAMP-dependent protein kinase catalytic subunit alpha (Homo sapiens) (UniProt P17612); assay: Inhibition of PRKACA at 1 uM
[39] = target: Rho-associated protein kinase 1 (Homo sapiens) (UniProt Q13464); assay: Inhibition of ROCK1 at 1 uM
Chain of Rho-associated protein kinase 1 (Homo sapiens) (Q13464 2-1354 limits assumed): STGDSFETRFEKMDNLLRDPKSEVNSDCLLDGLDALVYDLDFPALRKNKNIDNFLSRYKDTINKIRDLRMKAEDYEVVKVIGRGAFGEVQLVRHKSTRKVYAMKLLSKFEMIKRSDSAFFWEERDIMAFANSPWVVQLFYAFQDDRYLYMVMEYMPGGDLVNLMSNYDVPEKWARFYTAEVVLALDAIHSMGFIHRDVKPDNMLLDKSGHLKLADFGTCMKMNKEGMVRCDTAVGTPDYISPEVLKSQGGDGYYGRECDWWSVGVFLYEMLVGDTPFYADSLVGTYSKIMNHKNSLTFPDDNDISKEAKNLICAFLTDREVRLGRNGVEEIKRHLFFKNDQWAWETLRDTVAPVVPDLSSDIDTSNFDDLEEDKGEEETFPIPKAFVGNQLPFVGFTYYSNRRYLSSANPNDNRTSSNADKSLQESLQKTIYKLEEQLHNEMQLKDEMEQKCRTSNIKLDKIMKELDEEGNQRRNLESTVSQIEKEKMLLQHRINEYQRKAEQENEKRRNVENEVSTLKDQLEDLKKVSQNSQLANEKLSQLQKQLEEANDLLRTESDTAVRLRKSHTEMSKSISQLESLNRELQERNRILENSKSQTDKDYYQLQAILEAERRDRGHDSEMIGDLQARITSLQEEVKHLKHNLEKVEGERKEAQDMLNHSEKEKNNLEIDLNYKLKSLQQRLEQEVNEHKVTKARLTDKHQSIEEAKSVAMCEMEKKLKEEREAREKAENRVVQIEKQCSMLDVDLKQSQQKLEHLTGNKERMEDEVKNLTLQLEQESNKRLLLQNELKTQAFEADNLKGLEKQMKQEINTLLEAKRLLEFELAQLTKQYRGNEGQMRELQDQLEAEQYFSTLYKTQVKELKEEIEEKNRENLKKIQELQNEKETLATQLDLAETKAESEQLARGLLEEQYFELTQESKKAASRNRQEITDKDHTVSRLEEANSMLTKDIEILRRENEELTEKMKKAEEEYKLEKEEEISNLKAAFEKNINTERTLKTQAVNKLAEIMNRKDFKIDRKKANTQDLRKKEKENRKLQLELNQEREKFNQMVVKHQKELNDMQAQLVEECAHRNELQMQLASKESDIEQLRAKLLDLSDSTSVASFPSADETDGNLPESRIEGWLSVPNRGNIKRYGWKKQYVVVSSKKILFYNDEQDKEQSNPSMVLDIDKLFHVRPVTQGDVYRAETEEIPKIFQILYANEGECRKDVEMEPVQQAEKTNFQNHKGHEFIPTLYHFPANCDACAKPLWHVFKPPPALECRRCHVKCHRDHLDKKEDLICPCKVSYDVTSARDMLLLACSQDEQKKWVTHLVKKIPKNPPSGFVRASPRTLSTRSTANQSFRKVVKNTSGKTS

[40] = target: Serine/threonine-protein kinase Sgk1 (Homo sapiens) (UniProt O00141); assay: Inhibition of SGK1 at 1 uM
Aurora kinase B [41] = target: T1, Aurora kinase B; assay: Inhibition of Aurora B in human HT29 cells assessed as complete loss of phospho-histone H3 staining by immunofluorescence assay; assay type: cell-based, HT-29
In short: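 Immunofluorescence for phospho-S10 histone H3 in HCT116 or HT29 cells, scored visually. Value taken as the lowest inhibitor concentration giving complete loss of staining, so it lies above the IC50. Units µM.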

Aurora kinase B [42] = target: Aurora kinase B (Homo sapiens, UniProt Q96GD4, E161T); assay: Inhibition of N-terminal flag-tagged Aurora B E161T mutant expressed in Escherichia coli BL21-DE3
Chain of Aurora kinase B (Homo sapiens, UniProt Q96GD4, E161T) (Q96GD4 whole entry E161T): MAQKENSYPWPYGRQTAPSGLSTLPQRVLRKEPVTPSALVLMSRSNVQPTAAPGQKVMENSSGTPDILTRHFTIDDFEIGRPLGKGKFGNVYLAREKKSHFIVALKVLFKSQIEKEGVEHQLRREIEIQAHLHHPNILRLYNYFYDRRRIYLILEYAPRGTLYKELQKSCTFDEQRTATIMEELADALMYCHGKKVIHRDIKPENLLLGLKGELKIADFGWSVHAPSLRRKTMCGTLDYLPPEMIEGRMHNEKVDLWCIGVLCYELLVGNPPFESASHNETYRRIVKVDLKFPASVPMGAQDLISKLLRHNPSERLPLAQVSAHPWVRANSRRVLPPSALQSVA

[43] = target: Mitogen-activated protein kinase kinase kinase 9 (Homo sapiens) (UniProt P80192); assay: Inhibition of MLK1 at 1 uM
[44] = target: Receptor tyrosine-protein kinase erbB-2 (Homo sapiens) (UniProt P04626); assay: Inhibition of HER2 at 1 uM
[45] = target: 3-phosphoinositide-dependent protein kinase 1 (Homo sapiens) (UniProt O15530); assay: Inhibition of PDK1 at 1 uM

T1 sequence (Q96GD4 whole entry): as the sequence (Q96GD4 whole entry E161T) above, with T161E counted along it

Question: How did the pIC50 (Aurora kinase B [1]) turn out when `CC(=O)N1CCN(C(=O)Cc2ccc(Nc3ncc(F)c(Nc4ccc(C(=O)Nc5ccccc5Cl)cc4)n3)cc2)CC1` was run?
Answer: Its pIC50 is 5.43.

Question: And the pIC50 [2]?
Answer: Its pIC50 is < 4.80.

Question: What about the pIC50 (HCT-116) of the same molecule?
Answer: The pIC50 was 6.19.

Question: And the pIC50 (HT-29)?
Answer: Its pIC50 is 5.21.

Question: What about the inhibition [3] of the same molecule?
Answer: Its inhibition is 33%.

Question: What about the inhibition [4] of the same molecule?
Answer: Its inhibition is 11%.

Question: What about the inhibition [5] of the same molecule?
Answer: Its inhibition is 8%.

Question: What about the inhibition [6] of the same molecule?
Answer: Its inhibition is 11%.

Question: What about the inhibition [7] of the same molecule?
Answer: Its inhibition is 21%.

Question: And the inhibition (Aurora kinase B [8])?
Answer: The inhibition was 59%.

Question: And the inhibition [9]?
Answer: Its inhibition is 36%.

Question: What about the inhibition [10] of the same molecule?
Answer: Its inhibition is 46%.

Question: What about the inhibition [11] of the same molecule?
Answer: Its inhibition is 46%.

Question: And the inhibition [12]?
Answer: Its inhibition is 9%.

Question: And the inhibition [13]?
Answer: Its inhibition is 15%.

Question: What about the inhibition [14] of the same molecule?
Answer: The inhibition was 3%.

Question: What about the inhibition [15] of the same molecule?
Answer: The inhibition was 10%.

Question: And the inhibition [16]?
Answer: Its inhibition is 16%.

Question: And the inhibition [17]?
Answer: The inhibition was 5%.

Question: And the inhibition [18]?
Answer: Its inhibition is 34%.

Question: What about the inhibition [19] of the same molecule?
Answer: Its inhibition is 25%.

Question: And the inhibition [20]?
Answer: Its inhibition is 16%.

Question: And the inhibition [21]?
Answer: Its inhibition is 11%.

Question: And the inhibition [22]?
Answer: Its inhibition is -1%.

Question: What about the inhibition [23] of the same molecule?
Answer: The inhibition was 30%.

Question: What about the inhibition [24] of the same molecule?
Answer: Its inhibition is 39%.

Question: What about the inhibition [25] of the same molecule?
Answer: Its inhibition is 16%.

Question: What about the inhibition [26] of the same molecule?
Answer: Its inhibition is 76%.

Question: And the inhibition [27]?
Answer: The inhibition was 11%.

Question: What about the inhibition [28] of the same molecule?
Answer: The inhibition was 21%.

Question: What about the inhibition [29] of the same molecule?
Answer: Its inhibition is 9%.

Question: What about the inhibition [30] of the same molecule?
Answer: The inhibition was 14%.

Question: And the inhibition [31]?
Answer: The inhibition was 11%.

Question: What about the inhibition [32] of the same molecule?
Answer: Its inhibition is 8%.

Question: And the inhibition [33]?
Answer: Its inhibition is 17%.

Question: And the inhibition [34]?
Answer: The inhibition was 67%.

Question: And the inhibition [35]?
Answer: Its inhibition is 18%.

Question: What about the inhibition [36] of the same molecule?
Answer: The inhibition was 12%.

Question: What about the inhibition [37] of the same molecule?
Answer: The inhibition was -3%.

Question: And the inhibition [38]?
Answer: The inhibition was 7%.

Question: What about the inhibition [39] of the same molecule?
Answer: Its inhibition is -8%.

Question: What about the inhibition [40] of the same molecule?
Answer: The inhibition was 7%.

Question: And the pIC50 (Aurora kinase B [41])?
Answer: Its pIC50 is < 4.57.

Question: What about the pIC50 (Aurora kinase B [42]) of the same molecule?
Answer: The pIC50 was 7.24.

Question: And the inhibition [43]?
Answer: Its inhibition is 41%.

Question: And the inhibition [44]?
Answer: The inhibition was 4%.

Question: What about the inhibition [45] of the same molecule?
Answer: The inhibition was 19%.
